From PubChem BioAssay
The sample as a whole holds a higher share of hits than the screen did.
Diaph act CS – counter-screen for diaphorase-based assays: diaphorase activators and chemical reducers; activation factor at 20 µM; Diaphorase/resazurin coupled assay, resorufin fluorescence, 16 min; hits give high values; 1 = vehicle wells, 0 = NADH-free wells; AID 1229; hit rate 0.005% among 190,000;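 active means diaphorase activity raised at least twofold by the compound at 20 µM; inactive means activation factor below 2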
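Material: bacterial diaphorase enzyme (C. kluyveri); amount: enzyme 0.07 U/mL final; reagent: NADH substrate 0.114 mM plus resazurin dye 0.1 mM, final; doses: single compound dose of 20 µM, 1% DMSO final; timing: 16 min enzyme reaction, ambient temperature; measured by: fluorescence of resorufin, 544 nm excitation, 590 nm emission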
FLuc inh counter – Photinus pyralis luciferase inhibition counter-screen. P08659. ATPLite firefly luciferase biochemical luminescence, 10 min. inhibition, % at 10 µM. hit rate 1.5% among 200,000;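 active means inhibition above about 50% when tested at 10 µM, limit read from the data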
ABCB1 block – blocks JC-1 efflux by human ABCB1 transporter; CCRF-Adr cells, flow cytometry; inhibition, % at 6.6 µM; hit rate 0.067% among 190,000; in the data active means inhibition above about 40%;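 further: higher value means more JC-1 retained so stronger ABCB1 efflux block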
ABCB6 inh 2 – inhibitors of human ABC transporter ABCB6; fluorescence ratio to DMSO, % at 10 µM; hit rate 0.19% among 360,000; AID 602162; K562-ABCB6 porphyrin accumulation, flow cytometry, 1 h; hits give low values;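 active means fluorescence ratio to DMSO below 75%, the collection mean minus 3 SD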;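 further: signal is porphyrin accumulated inside mitochondria; lower ratio means ABCB6 inhibition with less porphyrin fluorescence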
Target sequence (Q9NP58 whole entry, looked up): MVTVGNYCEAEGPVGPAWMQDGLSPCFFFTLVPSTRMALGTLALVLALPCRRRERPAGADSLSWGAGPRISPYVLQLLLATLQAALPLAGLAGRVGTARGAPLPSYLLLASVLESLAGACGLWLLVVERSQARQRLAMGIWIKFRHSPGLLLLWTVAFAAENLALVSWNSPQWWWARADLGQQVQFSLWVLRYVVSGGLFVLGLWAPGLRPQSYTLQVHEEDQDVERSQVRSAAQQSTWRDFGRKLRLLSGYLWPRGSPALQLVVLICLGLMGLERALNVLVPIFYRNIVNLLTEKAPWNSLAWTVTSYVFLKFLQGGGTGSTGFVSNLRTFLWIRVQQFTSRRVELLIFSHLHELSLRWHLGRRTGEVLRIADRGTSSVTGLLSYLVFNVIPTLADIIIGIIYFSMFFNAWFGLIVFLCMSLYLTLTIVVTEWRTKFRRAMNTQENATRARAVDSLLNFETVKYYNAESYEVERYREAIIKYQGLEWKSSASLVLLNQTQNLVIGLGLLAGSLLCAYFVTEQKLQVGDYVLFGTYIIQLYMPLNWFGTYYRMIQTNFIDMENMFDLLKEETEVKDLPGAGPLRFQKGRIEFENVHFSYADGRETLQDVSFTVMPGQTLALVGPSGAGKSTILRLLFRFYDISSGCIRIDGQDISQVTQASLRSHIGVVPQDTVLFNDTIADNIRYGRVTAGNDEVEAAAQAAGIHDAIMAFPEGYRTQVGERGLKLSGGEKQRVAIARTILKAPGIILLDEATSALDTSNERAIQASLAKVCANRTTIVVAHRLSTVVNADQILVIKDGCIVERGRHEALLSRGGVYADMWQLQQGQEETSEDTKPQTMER
FLuc act counter – affects firefly luciferase, flagging false hits in luciferase stimulation screens; ATPlite luciferase biochemical, luminescence, 10 min; 0 = ATP-free wells, 1 = DMSO control; activation factor at 10 µM; 200,000 tested, under 10 active;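 active means luciferase activation factor, scaled between plate controls, of at least 2 with compound at 10 µM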
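Material: Luciferase/luciferin reagent mix; Doses: test compounds dosed from 2 mM stocks in 100% DMSO; Schedule: 10 min incubation after luciferase reagent addition, room temperature; Measured by: luminescence from luciferase reaction; Read-out: luminescence gain marking luciferase activators.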
ABCG2 block – blocks JC-1 efflux by human ABCG2 transporter; IgMXP3 cells, flow cytometry; hit rate 0.1% among 190,000; inhibition, % at 6.6 µM; Q9UNQ0;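 active means inhibition above 80%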
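Assay system – ABCG2 IgMXP3 and barcoded ABCB1 CCRF-Adr cell mix · Input – 3 million cells/mL in well · Reagent – JC-1 fluorescent substrate · Compound – single test compound dose, 6.6 µM final · Timing – 10 min exposure at 25 °C with rotation, no wash · Detection – flow cytometry of retained JC-1 fluorescence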
Each line names hits and unclear results; the compound was inactive in the other large screens.

COc1ccc(/C=C/C(=O)Nc2cc(C)nn2-c2nc3ccccc3[nH]2)cc1	FLuc inh counter 67
NC(=O)c1c(NC(=O)Cc2ccccc2)sc2c1CCN(Cc1ccccc1)C2	none (no result: Diaph act CS, FLuc inh counter, ABCB1 block, FLuc act counter, ABCG2 block)
CCCn1c(C)cc(C(=O)COC(=O)c2ccc(Cl)c(S(=O)(=O)N3CCCC3)c2)c1C	none
N#Cc1c(N2C(=O)Nc3ccccc3N2O)sc2c1CCCCCC2	FLuc inh counter 56
C/C(=N\NC(=O)c1ccccc1)c1ccc2c(c1)OCO2	none
CC(=O)Nc1ccc2nc(-c3ccncc3)[nH]c2c1	none
CCOC(=O)/C(C#N)=C/c1cc(C)n(-c2ccc(Br)cc2)c1C	none (no result: ABCB6 inh 2)
CCOCCCNC(=O)C1(O)c2cc(Br)ccc2NC(=O)N1c1ccc(OCC)cc1 (centres undefined)	none (no result: Diaph act CS, FLuc inh counter, ABCB1 block, FLuc act counter, ABCG2 block)
CCC(=O)Nc1ccc(NC(=O)c2ccco2)cc1	none
N#C/C(=C\c1ccc(O)c([N+](=O)[O-])c1)c1nc2ccccc2s1	none
COc1ccccc1NC(=O)/C=C/c1ccc2c(c1)OCO2	FLuc inh counter 61
CC(=O)N1CCN(S(=O)(=O)c2cccc(C(=O)OCC(=O)NCc3ccccc3Cl)c2)CC1	none (no result: Diaph act CS, FLuc inh counter, ABCB1 block, FLuc act counter, ABCG2 block)
COc1ccc(/C=C/C(=O)Nc2ccccc2C(=O)N2CCCC2)cc1	none
CCn1nnc(NC(=O)c2ccc(C(C)(C)C)cc2)n1	FLuc inh counter 82
O=C(CC1(O)C(=O)N(Cc2cccc3ccccc23)c2ccccc21)c1cccnc1 (centres undefined)	FLuc inh counter 69
N#C/C(=C(/O)c1ccc(-c2cccc([N+](=O)[O-])c2)o1)c1nc2ccccc2s1	FLuc inh counter 66
CC(C)[C@H](NC(=O)c1ccccc1)C(=O)OCC(=O)Nc1sccc1C(N)=O	none (no result: Diaph act CS, FLuc inh counter, ABCB1 block, FLuc act counter, ABCG2 block)
Cc1cc(C(=O)COC(=O)c2cnccn2)c(C)n1-c1ccc(Br)cc1	none (no result: Diaph act CS, FLuc inh counter, ABCB1 block, FLuc act counter, ABCG2 block)
Cc1cccc(-n2ncc3c(Nc4ccc(F)cc4)ncnc32)c1	none (no result: ABCB1 block, ABCG2 block)
C[C@@H](C(=O)OCC(=O)c1ccccc1)N1C(=O)C2CCCCC2C1=O (some centres undefined)	none (no result: Diaph act CS, FLuc inh counter, ABCB1 block, FLuc act counter, ABCG2 block)
CCN(Cc1ccncc1)C(=O)c1cccc(S(=O)(=O)N2CCCCC2)c1	none (no result: Diaph act CS, FLuc inh counter, ABCB1 block, FLuc act counter, ABCG2 block)
Cc1cc(/C=C\c2ccccc2)nc2ccccc12	FLuc inh counter 68
O=C(NCc1ccco1)c1ccc(-c2ccc3nccn3c2)cc1	none (no result: Diaph act CS, FLuc inh counter, ABCB1 block, FLuc act counter, ABCG2 block)
O=C(Nc1cccc(O)c1)c1noc2c1CCCCC2	FLuc inh counter 86
O=C(CC1SCCNC1=O)NCc1ccccc1 (centres undefined)	none (no result: Diaph act CS, FLuc inh counter, ABCB1 block, FLuc act counter, ABCG2 block)
CC(=O)NC12CC3CC(C1)CC(C(=O)OCC(=O)c1ccc4c(c1)OCCO4)(C3)C2	FLuc inh counter 58
C[C@H](CO)N1C[C@H](C)[C@H](CN(C)Cc2cncnc2)Oc2cc(Br)ccc2S1(=O)=O	none (no result: Diaph act CS, FLuc inh counter, ABCB1 block, FLuc act counter, ABCG2 block)
O=C(Nc1ccc(-c2cn3ccsc3n2)cc1)C1CCCC1	FLuc inh counter 88
CCn1c(=O)c2[nH]c(Cl)nc2n(CC)c1=O	none (no result: Diaph act CS, FLuc inh counter, ABCB1 block, FLuc act counter, ABCG2 block)
CCc1ccc(C(=O)COC(=O)c2cccs2)cc1	FLuc inh counter 87
Cc1ccc(/C=C(\NC(=O)c2ccccc2)C(=O)NC2CCN(Cc3ccccc3)CC2)o1	none (no result: Diaph act CS, FLuc inh counter, ABCB1 block, FLuc act counter, ABCG2 block)
O=C(Nc1ccc(-c2cn3ccsc3n2)cc1)C1CC1	FLuc inh counter 87
O=C1NC(=S)N(C(=O)c2ccc(F)cc2)/C1=C/c1cccnc1	ABCB6 inh 2 15 (no result: Diaph act CS, FLuc inh counter, ABCB1 block, FLuc act counter, ABCG2 block)
C=CCNc1ncnc2c1cnn2-c1ccc(OC)cc1	FLuc inh counter 59.0
COc1ccc(-c2ccc(C(=O)NCC3CCOCC3)c3occc23)c(C)c1	none (no result: Diaph act CS, FLuc inh counter, ABCB1 block, FLuc act counter, ABCG2 block)
COc1ccc(NC(=O)O/N=C/c2ccc(Br)cc2)cc1	none (no result: Diaph act CS, FLuc inh counter, ABCB1 block, FLuc act counter, ABCG2 block)
Cc1ccccc1C(=O)NC1CCN(CC(=O)N2CCCCC2C)CC1 (centres undefined)	none (no result: Diaph act CS, FLuc inh counter, ABCB1 block, FLuc act counter, ABCG2 block)
COc1ccc(/C=N/OC(=O)Nc2ccccc2OC)cc1	FLuc inh counter 84
Cc1ccc(C(=O)COC(=O)CNC(=O)c2ccccc2)s1	none (no result: Diaph act CS, FLuc inh counter, ABCB1 block, FLuc act counter, ABCG2 block)
Cc1nc2scc(C)n2c(=O)c1S(=O)(=O)Nc1ccc(OC(F)(F)F)cc1	none (no result: Diaph act CS, FLuc inh counter, ABCB1 block, FLuc act counter, ABCG2 block)
O=C1CC(c2ccc3c(c2)OCO3)Sc2nc3ccccc3n21 (centres undefined)	FLuc inh counter 69
c1ccc(-c2noc(-c3ccc4ccccc4c3)n2)cc1	FLuc inh counter 68
O=[N+]([O-])c1cccc(-c2nnc(-c3ccc4c(c3)OCO4)o2)c1	none
O=C(CCN1C(=O)c2ccccc2C1=O)Nc1ccc(-c2cn3ccsc3n2)cc1	none
